Assay outcomes deposited in PubChem by Broad Institute.
Only some compounds are listed: those with a hit (about 1.2% of all), similar ones and a draw of the others.
Glyco luc inh – blocks N-linked glycosylation in D54 reporter cells; D54 ERlucT glycosylation luciferase reporter, 24 h; percent of 100 nM tunicamycin response; reporter increase, % at 12.5 µM; 0.23% of 360,000 active; AID 588692;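 active means mean luciferase reporter signal, scaled so untreated is 0 and the glycosylation-blocking control 100, at or above a set limit in every replicate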;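 further: luciferase carries N-glycosylation sites so blocking glycosylation raises the light; 0% = median of neutral control wells and 100% = median of 100 nM tunicamycin wells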
RAD52 anneal inh – blocks human RAD52 DNA annealing. inhibition, % at 18.7 µM. 0.46% of 360,000 active. AID 651710. P43351. recombinant RAD52 DNA annealing, FRET fluorescence;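 active means every replicate showing at least 50% inhibition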
MLL AF4-AF9 inh – blocks AF4 peptide binding to human AF9 | AID 651704 | P42568 | AlphaScreen, biotin-AF4 peptide binding to FLAG-AF9 | inhibition, % at 10 µM | 0.47% of 350,000 active;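 active means every replicate reaching a set inhibition limit, whatever the replicate mean, cut at about 25% in these data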;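 further: 0% = plate neutral control median and 100% = total signal loss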
NSD2 HMT inh – NSD2 (human) methyltransferase inhibition; O96028; NSD2 peptide methylation, AlphaScreen, 120 min; inhibition, % at 12.5 µM; 0.54% of 310,000 active; AID 743445; in the data active means inhibition above about 50%
Target sequence (O96028 whole entry, looked up): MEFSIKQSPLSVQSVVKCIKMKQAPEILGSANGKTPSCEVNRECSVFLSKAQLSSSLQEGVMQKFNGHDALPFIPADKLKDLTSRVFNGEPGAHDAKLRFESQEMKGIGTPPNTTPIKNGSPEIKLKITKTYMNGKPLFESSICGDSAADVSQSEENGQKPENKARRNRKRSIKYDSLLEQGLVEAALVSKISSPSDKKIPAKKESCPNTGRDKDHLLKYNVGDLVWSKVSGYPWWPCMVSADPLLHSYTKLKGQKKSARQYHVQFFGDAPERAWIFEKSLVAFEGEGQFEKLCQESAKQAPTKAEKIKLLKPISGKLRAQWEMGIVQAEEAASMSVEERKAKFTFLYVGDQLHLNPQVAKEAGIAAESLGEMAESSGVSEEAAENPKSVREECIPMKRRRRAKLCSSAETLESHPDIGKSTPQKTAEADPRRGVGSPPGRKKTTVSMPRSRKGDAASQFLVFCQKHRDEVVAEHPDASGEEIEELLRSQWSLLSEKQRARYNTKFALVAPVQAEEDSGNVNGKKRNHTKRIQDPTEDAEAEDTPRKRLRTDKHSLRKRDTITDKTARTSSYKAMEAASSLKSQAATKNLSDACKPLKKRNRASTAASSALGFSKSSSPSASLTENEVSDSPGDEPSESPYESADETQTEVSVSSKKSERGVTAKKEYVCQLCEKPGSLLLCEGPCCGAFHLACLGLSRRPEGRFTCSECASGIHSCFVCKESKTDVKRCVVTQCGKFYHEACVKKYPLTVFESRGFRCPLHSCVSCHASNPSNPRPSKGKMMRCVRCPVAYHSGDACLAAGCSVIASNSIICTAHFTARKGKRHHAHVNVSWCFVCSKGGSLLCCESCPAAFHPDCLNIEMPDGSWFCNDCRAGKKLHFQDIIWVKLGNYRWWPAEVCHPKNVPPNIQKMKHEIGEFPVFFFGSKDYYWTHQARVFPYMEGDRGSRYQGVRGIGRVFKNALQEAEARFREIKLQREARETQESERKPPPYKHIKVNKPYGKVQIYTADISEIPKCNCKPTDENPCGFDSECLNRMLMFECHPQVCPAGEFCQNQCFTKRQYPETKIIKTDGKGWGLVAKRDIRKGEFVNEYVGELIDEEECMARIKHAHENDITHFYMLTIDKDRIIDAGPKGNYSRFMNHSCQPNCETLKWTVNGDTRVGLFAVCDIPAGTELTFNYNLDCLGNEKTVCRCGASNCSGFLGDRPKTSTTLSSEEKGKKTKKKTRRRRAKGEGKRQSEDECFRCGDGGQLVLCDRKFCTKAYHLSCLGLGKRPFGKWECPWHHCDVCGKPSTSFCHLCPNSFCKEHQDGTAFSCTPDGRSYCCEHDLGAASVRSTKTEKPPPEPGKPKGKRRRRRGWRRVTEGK
FN deposit inh – fibronectin deposition inhibition; inhibition, % at 12.6 µM; 0.086% of 350,000 active; AH1F fibroblasts, Alexa488-fibronectin deposition fluorescence, overnight; AID 743247;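 active means mean inhibition across replicates of 30% or more, regardless of how many single replicates reach that level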;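 further: positive control wells lacked labelled fibronectin entirely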
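Material – AH1F fibroblast monolayer, labelled fibronectin deposition · Reagent – labelled fibronectin 24 nM · Timing – 1 h adhesion, overnight exposure · Measured by – fluorescence at 485 nm excitation, 525 nm emission · Read-out – inhibition of fibronectin deposition signal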
RAD54 branch – RAD54 (human) branch migration inhibition | Q92698 | RAD54 Holliday junction branch migration, FAM/BHQ fluorescence | inhibition, % at 10.4 µM | 0.14% of 360,000 active | AID 602329;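 active means mean normalized replicate activity at least 40 and at least half of replicates scoring 40 or more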;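 further: 0% = median of neutral control wells and 100% = median of positive control wells; inhibitors cause a drop in the FAM fluorescence signal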
Alpha artifact – interferes with AlphaScreen signal, flagging NSD2 false positives; shares compounds with NSD2 HMT inh; AlphaScreen artifact counterscreen, preloaded methylated H4 peptide; AC35, µM (highest dose often 10 µM), for inactives: at the highest dose activity change, negative = signal loss; 9.4% of 1,500 active; AID 1053174; call rule not given here
An asterisk follows results filed as active.

For Cc1ccc(S(=O)(=O)N[C@@H]2CC[C@@H](CC(=O)NCCN3CCCCC3)O[C@@H]2CO)cc1 the results were RAD52 anneal inh -7, MLL AF4-AF9 inh -1, FN deposit inh 10 and RAD54 branch -2.
`C[C@H](CO)N1C[C@H](C)[C@@H](CN(C)C(=O)Nc2cccc3ccccc23)Oc2ccc(NS(C)(=O)=O)cc2C1=O` gave RAD52 anneal inh -9, MLL AF4-AF9 inh 0 and RAD54 branch 4.
Screening COc1ccc(OC)c(S(=O)(=O)NCCCN2CCOCC2)c1 returned Glyco luc inh -2, RAD52 anneal inh 0, MLL AF4-AF9 inh -8, NSD2 HMT inh 10, FN deposit inh 2 and RAD54 branch -2.
`CNC(=S)NC(CC(=O)OC)c1ccc2c(c1)OCO2` (centres undefined) gave Glyco luc inh 2, RAD52 anneal inh -10, MLL AF4-AF9 inh -4, NSD2 HMT inh 56*, FN deposit inh 12 and Alpha artifact -2%.
N=C1S/C(=C\c2ccc(-c3ccccc3C(=O)O)o2)C(=O)N1c1ccc2c(c1)OCO2 was read as Glyco luc inh 1, RAD52 anneal inh -122, MLL AF4-AF9 inh -4, NSD2 HMT inh 99*, FN deposit inh -13 and Alpha artifact -4%.
O=C(NCc1ccccn1)[C@@H]1[C@@H](CO)[C@@H]2Cn3c(cccc3=O)[C@@H]2N1CCc1ccccc1 was read as RAD52 anneal inh -30, MLL AF4-AF9 inh -1 and RAD54 branch 13.
For Cc1ccc(-c2nc3ncccc3o2)cc1NC(=S)NC(=O)c1ccco1 the results were Glyco luc inh -1, RAD52 anneal inh -19, MLL AF4-AF9 inh -1, NSD2 HMT inh 1 and FN deposit inh -11.
For C[C@H](CO)N1C[C@H](C)[C@@H](CN(C)C(=O)Oc2ccccc2)OCc2ccccc2-c2ccccc2C1=O the results were RAD52 anneal inh 16, MLL AF4-AF9 inh -2, FN deposit inh -2 and RAD54 branch -6.
Cc1ccccc1NC(=O)CN1CCC(C(=O)c2ccc3c(c2)OCCO3)CC1 was read as Glyco luc inh -2, RAD52 anneal inh -21, MLL AF4-AF9 inh 1, NSD2 HMT inh 56*, FN deposit inh 3, RAD54 branch -11 and Alpha artifact -3%.
Screening CN(CC(=O)Nc1sc2c(c1C#N)CCCCC2)Cc1nc2ccccc2c(=O)[nH]1 returned Glyco luc inh 5, RAD52 anneal inh -12, MLL AF4-AF9 inh -3, NSD2 HMT inh 0 and FN deposit inh -10.
For CCC(=O)NC(c1cccs1)c1cc(Cl)c2cccnc2c1O (centres undefined) the results were Glyco luc inh -6, RAD52 anneal inh -10, MLL AF4-AF9 inh -2, NSD2 HMT inh -2 and FN deposit inh -7.
For CCN1[C@@H]2c3ccc(-c4ccncc4)c(=O)n3C[C@@H]2[C@@H](CO)[C@@H]1C(=O)NCCc1cn(C)cn1 the results were RAD52 anneal inh -15, MLL AF4-AF9 inh -24 and RAD54 branch -15.
For O=C(O)c1ccc2nc(-c3ccco3)c(-c3ccco3)nc2c1 the results were Glyco luc inh 3, RAD52 anneal inh -18, MLL AF4-AF9 inh -7, NSD2 HMT inh 186*, FN deposit inh 5, RAD54 branch -1 and Alpha artifact -8%.
`Cc1oc2c(c1C(=O)c1ccccc1)C(=O)C(=O)c1ccccc1-2` gave Glyco luc inh -15, NSD2 HMT inh 50*, RAD54 branch -3 and Alpha artifact -18%.
For COc1cccc(=O)c2c(C)n(-c3ccc(C(=O)O)cc3)c(C)c12 the results were Glyco luc inh 0, RAD52 anneal inh -83, MLL AF4-AF9 inh -1, NSD2 HMT inh 79*, FN deposit inh -5 and Alpha artifact -8%.
For CC(=O)N(C)c1ccc(N=Nc2c(C)[nH]n(C(N)=S)c2=O)cc1 the results were Glyco luc inh -13, RAD52 anneal inh -15, MLL AF4-AF9 inh 0, NSD2 HMT inh 80*, FN deposit inh 2 and Alpha artifact -6%.
For O=C(NC(=S)NC1CCS(=O)(=O)C1)c1ccccc1 (centres undefined) the results were Glyco luc inh 6, RAD52 anneal inh -4, MLL AF4-AF9 inh 1, NSD2 HMT inh 1, FN deposit inh 6 and RAD54 branch -8.
`CCCNC(=O)N1CC(=O)N2[C@H](C1)[C@H](c1ccc(-c3ccc(C)cc3)cc1)[C@@H]2CO` gave RAD52 anneal inh -10 and MLL AF4-AF9 inh 5.
`COCCNC(=O)C[C@@H]1C[C@@H]2c3cc(NC(=O)c4ccc5c(c4)OCO5)ccc3O[C@@H]2[C@H](CO)O1` gave RAD52 anneal inh 1, MLL AF4-AF9 inh -1 and RAD54 branch 10.
Screening Cc1ccc(S(=O)(=O)N(C)CC(=O)NCCCn2ccnc2)cc1 returned Glyco luc inh 0, RAD52 anneal inh -21, MLL AF4-AF9 inh 0, NSD2 HMT inh 115*, FN deposit inh -1, RAD54 branch -12 and Alpha artifact -4%.
Screening CCN1CC2CCCC3(C1)C(=O)NC1(CCCCC1)N=C23 (centres undefined) returned Glyco luc inh -1, NSD2 HMT inh 56*, FN deposit inh 5, RAD54 branch 2 and Alpha artifact -4%.
For C[C@@H]1CN([C@H](C)CO)C(=O)CCCn2cc(nn2)CO[C@@H]1CN(C)Cc1ccc2c(c1)OCCO2 the results were RAD52 anneal inh 15, MLL AF4-AF9 inh -2, FN deposit inh -3 and RAD54 branch 1.
O=C(C[C@H]1CC[C@H]2[C@@H](COC[C@H](O)CN2C(=O)Nc2ccccc2)O1)NCCCN1CCOCC1 was read as RAD52 anneal inh -10, MLL AF4-AF9 inh -2, FN deposit inh -4 and RAD54 branch 5.
Screening COc1ccc(C(C(=O)NC(C)(C)C)N(C(=O)CCC(=O)Nc2cc(C)on2)c2ccccc2F)cc1 (centres undefined) returned Glyco luc inh 1, RAD52 anneal inh -15, MLL AF4-AF9 inh 1, NSD2 HMT inh 77*, FN deposit inh 8, RAD54 branch 7 and Alpha artifact 0%.
For O=C(O)c1ccccc1NS(=O)(=O)c1ccc2ccccc2c1 the results were Glyco luc inh 1, RAD52 anneal inh -19, MLL AF4-AF9 inh -7, NSD2 HMT inh 52*, FN deposit inh 4, RAD54 branch 2 and Alpha artifact -1%.
`Cc1ccc(C(=O)NC(=S)c2c(C)cc3ccccn23)cc1` gave Glyco luc inh -1, RAD52 anneal inh -1, MLL AF4-AF9 inh 21, NSD2 HMT inh 92*, FN deposit inh -12, RAD54 branch -7 and Alpha artifact 6.4µM*.
Screening CN1CCC(=NNC(=O)c2cn(-c3ccccc3)nc2-c2ccccc2)CC1 returned Glyco luc inh -1, RAD52 anneal inh -17, MLL AF4-AF9 inh 0, NSD2 HMT inh 53*, FN deposit inh -2, RAD54 branch 2 and Alpha artifact 1%.
For NC(=S)NN=Cc1ccc(-c2ccc(S(=O)(=O)Nc3ncccn3)cc2)o1 the results were Glyco luc inh 0, RAD52 anneal inh -34, MLL AF4-AF9 inh -4, NSD2 HMT inh 145*, FN deposit inh -1 and Alpha artifact -8%.
